Key:
[1] = AUC (0 to 24 hrs) in Sprague-Dawley rat at 1 mg/kg, iv by LC-MS/MS analysis; format: ADME, organism-based; design: dose 1 mg/kg, time < 24 hr, route intravenous; details: in vivo
In short: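 Sprague Dawley rats, Beagle dogs and Cynomolgus monkeys were dosed IV at 1 mg/kg (rat, dog) or 0.91 mpk (monkey) in 5% Solutol/5% EtOH in saline. Oral/nasogastric dosing was 3 mpk in 1.0% CMC/0.25% PS80/0.05% antifoam in purified water. Samples were processed to plasma and analysed by LC-MS/MS; values are mean ± SD, N=2-3.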

[2] = Terminal half life in Sprague-Dawley rat at 3 mg/kg, po by LC-MS/MS analysis; format: ADME, organism-based; details: in vivo, read-out: beta t1/2 (converted)
In short: (§1)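 Oral/nasogastric dosing at 3 mpk in 1.0% CMC/0.25% PS80/0.05% antifoam in purified water. Plasma samples collected and analyzed by LC-MS/MS; parameters reported as mean ± SD, N=2-3.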

[3] = tested on: Mus musculus; test: Antidyslipidemic activity in western-diet fed mouse expressing LDL-receptor (-/-) assessed as decrease in triglyceride level at 30 mg/kg qd for a week administered via gavage […]; format: functional; details: po
In short: (§2)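 Male LDLR null mice, six per group, were gavaged once daily for one week with compound (in situ sodium salt) or vehicle (5% Solutol, 5% EtOH, 1% wt/v CMC) at 5 mL/kg. On day 7 they were bled by cardiac puncture under CO2 anaesthesia. Serum cholesterol and triglycerides were measured enzymatically on a clinical chemistry analyser (mean ± SD, n=6). ED50 was obtained by nonlinear regression.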

[4] = tested on: Mus musculus; test: Antidyslipidemic activity in western-diet fed mouse expressing LDL-receptor (-/-) assessed as decrease in triglyceride level administered once daily for a week via gavage […]; format: functional; details: po; in short: as §2
[5] = tested on: Mus musculus; test: Antidyslipidemic activity in western-diet fed mouse expressing LDL-receptor (-/-) assessed as decrease in total cholesterol level administered once daily for a week via gavage […]; format: functional; details: po; in short: as §2
[6] = tested on: Rattus norvegicus; test: Antidyslipidemic activity in ZDF rat assessed as VLDL level at 10 mg/kg cotreated with 0.3 mg/kg rosiglitazone for 9 days by FPLC analysis (reference value: 35 mg/dL); format: functional, Zucker
[7] = tested on: Rattus norvegicus; test: Antidyslipidemic activity in ZDF rat assessed as LDL/IgHDL level at 10 mg/kg for 9 days by FPLC analysis (reference value: 17.8 mg/dL); format: functional, Zucker
[8] = Volume of distribution at steady state in cynomolgus monkey at 0.91 mg/kg, iv by LC-MS/MS analysis; format: ADME, organism-based, Macaca fascicularis; details: in vivo, read-out: Vdss
In short: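 Intravenous dose given in 5% Solutol / 5% EtOH in saline (1 mg/kg rat and dog, 0.91 mpk monkey). Plasma samples collected and analyzed by LC-MS/MS; parameters reported as mean ± SD, N=2-3.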

[9] = Terminal half life in cynomolgus monkey at 3 mg/kg, po by LC-MS/MS analysis; format: ADME, organism-based, Macaca fascicularis; details: in vivo, read-out: beta t1/2 (converted); in short: as §1
[10] = Fraction unbound in rat plasma; format: ADME, cell-free

AUC(0-t) at 24 h [1]: 577 ng·h/mL
half-life [2]: 2 h
Vd [8]: 0.597 L/kg
half-life [9]: 9 h
fraction unbound [10]: 0.02
Compound: Cn1cc(C(=O)O)c2ccc(N3CCC(OCc4c(-c5c(Cl)cccc5Cl)noc4C4CC4)CC3)cc21 [TERN-101]
inhibition in vivo at 30 mg/kg [3]: 83%
ED50 [4]: 3.4 mg/kg
ED50 [5]: 2 mg/kg
Activity [6]: 8.5 mg/dL
Activity [7]: 12.5 mg/dL

Source: ChEMBL document CHEMBL3745677, “Discovery of 6-(4-{[5-Cyclopropyl-3-(2,6-dichlorophenyl)isoxazol-4-yl]methoxy}piperidin-1-yl)-1-methyl-1H-indole-3-carboxylic Acid: A Novel FXR Agonist for the Treatment of Dyslipidemia” (J Med Chem, 2015)
